The values that follow come from PMC4122523 (Biomedical chromatography : BMC, 2013).

Data set [1] is described as follows: Stability of stock solutions. The note with it: 12 h at room temperature and a week at −20 °C. Format: physicochemical. In short, it runs like this: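 Stock solutions: analyte 1.0 mg/mL in water, aripiprazole internal standard 1 mg/mL in methanol. Held 12 h at room temperature, and tested daily over 1 week during storage at −20 °C. Compared against freshly prepared standards by UPLC/MS/MS.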

For data set [2], the system named is neurotoxic and stimulant effects of METH. The note with it: mouse; ref Kaushal et al., 2011, 2012; cited from earlier work.
The conditions of data set [3]: ref Seminerio et al., 2012b, cited from earlier work.
Data set [4] relates to METH-induced memory impairment. The conditions noted are these: mouse; ref Seminerio et al., 2012a; cited from earlier work.
The subject of data set [5] is METH-induced dopaminergic neurotoxicity and hyperthermia. The note with it: Swiss Webster mice, intraperitoneal; ref Seminerio et al., 2012a; cited from earlier work.
Data set [6] has as its system both subtypes of sigma receptors. The conditions noted are these: radioligand binding; ref Seminerio et al., 2012b; cited from earlier work.
A short description of data set [7]: Stability of AZ66 in rat plasma at various storage conditions. Type of data set: in vitro ADME. In short, it runs like this: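 Rat plasma QC samples at 10, 400 and 3000 ng/mL, six replicates each. Conditions: three freeze–thaw cycles at −20 °C; −20 °C for 30 days; room temperature for 12 h; processed extracts held in the autosampler at 25 °C for 24 h. Analysed by chloroform liquid–liquid extraction and UPLC/MS/MS with aripiprazole internal standard. Compared against freshly prepared standards; bias = 100×(measured−actual)/actual.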

Data set [8] is described as follows: Intravenous pharmacokinetic study in rats. Format: in vivo, male Sprague–Dawley rats. The conditions noted are these: rat. In a few lines: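 Male Sprague–Dawley rats (n = 6, 260–280 g), fasted overnight, given water after dosing and food from 4 h post-dose. Single 5 mg/kg i.v. dose via jugular-vein cannula. Blood (0.15 mL) drawn via cannula pre-dose and at 2–480 min and 12–42 h. Plasma separated at 10,000 g, 10 min, 4 °C, and stored at −20 °C. Chloroform extraction with aripiprazole internal standard, UPLC/MS/MS, then non-compartmental analysis.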

Data set [9] relates to cocaine-induced convulsions. The conditions noted are these: mice, toxic dose of cocaine; ref Seminerio et al., 2012b; cited from earlier work.
The mark [10] stands for this setting: processed plasma samples, auto-sampler 24 h (25 °C), spiked 10 ng/mL.
[11] abbreviates: processed plasma samples, auto-sampler 24 h (25 °C), spiked 400 ng/mL.
Setting [12] is: rat plasma, long-term 30 days (−20 °C), spiked 10 ng/mL.
[13] abbreviates: rat plasma, long-term 30 days (−20 °C), spiked 400 ng/mL.
Setting [14] is: rat plasma, long-term 30 days (−20 °C), spiked 3000 ng/mL.
Where [15] appears, read: rat plasma, short-term 12 h (25 °C), spiked 10 ng/mL.
The mark [16] stands for this setting: rat plasma, short-term 12 h (25 °C), spiked 400 ng/mL.
Where [17] appears, read: rat plasma, short-term 12 h (25 °C), spiked 3000 ng/mL.
[18] abbreviates: rat plasma, three freeze–thaw cycles (−20 °C), spiked 400 ng/mL.
The mark [19] stands for this setting: rat plasma, three freeze–thaw cycles (−20 °C), spiked 3000 ng/mL.
Setting [20] is: male, Sprague-Dawley, plasma, iv, 5 mg/kg.

Molecules are shown by their SMILES.

Consider `O=C1CCc2ccc(OCCCCN3CCN(c4cccc(Cl)c4Cl)CC3)cc2N1` [IS, aripiprazole, reference compound], for which the “Stability of stock solutions” value in data set [1] was “stable”.

Consider `c1ccc(CCN2CCCCC2)cc1` [AC927], for which, in [2], the “effect on neurotoxic effects of METH” value is listed as “attenuated” and the “effect on stimulant effects of METH” value is listed as “attenuated”.

As to `S=c1sc2ccccc2n1CCCCN1CCN(C2CCCCC2)CC1` [CM156, 3-[4-(4-cyclohexylpiperazin-1-yl)butyl]benzo[d]thiazole-2(3H)-thione], in [2], the “effect on neurotoxic effects of METH” value is on record as “attenuated” and the “effect on stimulant effects of METH” value was “attenuated”. In addition, in data set [3] (rat liver microsomes), the in vitro half-life is 4.62 min.

Usually Cmax stands for the peak of the concentration-time curve. Broadly, the MRT is the average time that molecules of a dose stay in the body. What is called Vd is the apparent volume that relates the amount in the body to the concentration in plasma or blood. Lower therefore signals little distribution into tissue. A word on the clearance: it is a measure of how efficiently the substance is removed, as volume per time. High values mean a high capacity for elimination, low ones a low capacity for elimination. For orientation: half-life means the time needed for the level to fall by half in the phase considered. Consider `CC(CCCn1c(=O)sc2cc(F)ccc21)N1CCN(C2CCCCC2)CC1` (stereo not shown) [AZ66, 3-[4-(4-cyclohexylpiperazin-1-yl)pentyl]-6-fluorobenzo[d] thiazole-2(3H)-one], for which the “Stability of stock solutions” value in data set [1] is “stable”. Further, the “effect on memory impairment caused by repeated intake of METH” value in data set [4] is reported as “attenuated the memory impairment”. For the same compound, the “effect on METH-induced dopaminergic neurotoxicity” value in [5] is “attenuate”. In [5], the “effect on METH-induced hyperthermia” value is “attenuate”. Besides, the “affinity for both subtypes of sigma receptors” value in data set [6] is recorded as “high nanomolar affinity”. Also, in [6], the “selectivity over a wide battery of CNS targets” value is on record as “highly selective”. In data set [7] (25 °C for 24 h), the “Stability in reconstituted samples in the auto-sampler” value is “stable”. For the same compound, the Bias in [7] (setting [10]) is given as 1.7%; in data set [7] (setting [11]), 0.8%; in [7] (setting [12]), 0.3%; in data set [7] (setting [13]) it was −0.4%; in data set [7] (setting [14]) it was −0.6%; in [7] (setting [15]), 1.3%. Besides, the Bias is listed as −0.5% in [7] (setting [16]), 1.0% in [7] (setting [17]), −0.6% in data set [7] (setting [18]) and 0.2% in data set [7] (setting [19]). In addition, the Measured concentration in data set [7] (setting [10]) stood at 10.1 ± 0.2 ng/mL; in data set [7] (setting [11]), 403.2 ± 18.6 ng/mL; in data set [7] (processed plasma samples, auto-sampler 24 h (25 °C), spiked 3000 ng/mL), 3222 ± 79.4 ng/mL; in data set [7] (setting [12]) it was 10.2 ± 0.4 ng/mL; in [7] (setting [13]) it was 402.4 ± 7.1 ng/mL; in [7] (setting [14]), 3028 ± 55.0 ng/mL. The Measured concentration in data set [7] (setting [15]) is on record as 10.2 ± 0.2 ng/mL; in [7] (setting [16]), 401.4 ± 3.5 ng/mL; in data set [7] (setting [17]), 3015 ± 30.6 ng/mL; in data set [7] (rat plasma, three freeze–thaw cycles (−20 °C), spiked 10 ng/mL), 10.2 ± 0.7 ng/mL; in [7] (setting [18]) it was 396.1 ± 12.7 ng/mL; in data set [7] (setting [19]) it was 2990 ± 42.9 ng/mL. The “Short-term stability in rat plasma” value in data set [7] (room temperature for 12 h (25 °C)) is recorded as “stable”. Further, in [7] (three freeze–thaw cycles, 10, 400 and 3000 ng/mL), the “Freeze–thaw stability in rat plasma” value is reported as “stable”. Also, in data set [7] (−20 °C for 30 days), the “Long-term stability in rat plasma” value is on record as “stable”. Also, the highest level in data set [8] (setting [20]) (Cmax) was 1200 ± 200 ng/mL. The compound also came in with a mean residence time (MRT) in [8] (setting [20]) of 7.6 ± 0.7 h. The compound also showed a Vd in data set [8] (setting [20]) of 30.1 ± 3.6 L/kg. For the same compound, in data set [8] (setting [20]), the clearance is 43.3 mL/min/kg. The compound further gave a half-life in data set [8] (setting [20]) of 7.9 ± 0.3 h. Besides, the “CL (total clearance)” value in [8] (i.v. 5 mg/kg, n=6, mean ± SD) was determined as 43.3 ± 6.7 mL/min/kg. Also, in data set [9], the “attenuation of cocaine-induced convulsions” value is listed as “significantly attenuate convulsions”. Also, the “in vitro half-life compared with CM156” value in [3] (in vitro) was “appreciably longer half-life”.
